Assay results published in ChEMBL document CHEMBL4000215, “A structure-guided optimization of pyrido[2,3-d]pyrimidin-7-ones as selective inhibitors of EGFRL858R/T790M mutant with improved pharmacokinetic properties” (Eur J Med Chem, 2017).

Legend:
NCI-H1975 = assay: Antiproliferative activity against human NCI-H1975 cells harboring EGFR L858R/T790M double mutant after 72 hrs by SRB assay; assay type: functional, cell-based; details: NCI-H1975, 72 h
Procedure, shortened: (§1)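 Cells were cultured in RPMI 1640 with 10% FBS and 1% penicillin-streptomycin at 37 °C in 5% CO2, and their EGFR gene was sequenced before use. They were exposed to a range of compound concentrations for 72 h, and growth was read by sulforhodamine B staining. IC50 came from non-linear regression with a sigmoidal dose-response model.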

[1] = target: Epidermal growth factor receptor (Homo sapiens, UniProt P00533); assay: Inhibition of N-terminal 6His/TEV protease cleavage site-tagged wild type human EGFR using poly (Glu,Tyr) 4:1 as substrate after 1 hr by ELISA
Sequence of Epidermal growth factor receptor (Homo sapiens, UniProt P00533) (P00533 whole entry): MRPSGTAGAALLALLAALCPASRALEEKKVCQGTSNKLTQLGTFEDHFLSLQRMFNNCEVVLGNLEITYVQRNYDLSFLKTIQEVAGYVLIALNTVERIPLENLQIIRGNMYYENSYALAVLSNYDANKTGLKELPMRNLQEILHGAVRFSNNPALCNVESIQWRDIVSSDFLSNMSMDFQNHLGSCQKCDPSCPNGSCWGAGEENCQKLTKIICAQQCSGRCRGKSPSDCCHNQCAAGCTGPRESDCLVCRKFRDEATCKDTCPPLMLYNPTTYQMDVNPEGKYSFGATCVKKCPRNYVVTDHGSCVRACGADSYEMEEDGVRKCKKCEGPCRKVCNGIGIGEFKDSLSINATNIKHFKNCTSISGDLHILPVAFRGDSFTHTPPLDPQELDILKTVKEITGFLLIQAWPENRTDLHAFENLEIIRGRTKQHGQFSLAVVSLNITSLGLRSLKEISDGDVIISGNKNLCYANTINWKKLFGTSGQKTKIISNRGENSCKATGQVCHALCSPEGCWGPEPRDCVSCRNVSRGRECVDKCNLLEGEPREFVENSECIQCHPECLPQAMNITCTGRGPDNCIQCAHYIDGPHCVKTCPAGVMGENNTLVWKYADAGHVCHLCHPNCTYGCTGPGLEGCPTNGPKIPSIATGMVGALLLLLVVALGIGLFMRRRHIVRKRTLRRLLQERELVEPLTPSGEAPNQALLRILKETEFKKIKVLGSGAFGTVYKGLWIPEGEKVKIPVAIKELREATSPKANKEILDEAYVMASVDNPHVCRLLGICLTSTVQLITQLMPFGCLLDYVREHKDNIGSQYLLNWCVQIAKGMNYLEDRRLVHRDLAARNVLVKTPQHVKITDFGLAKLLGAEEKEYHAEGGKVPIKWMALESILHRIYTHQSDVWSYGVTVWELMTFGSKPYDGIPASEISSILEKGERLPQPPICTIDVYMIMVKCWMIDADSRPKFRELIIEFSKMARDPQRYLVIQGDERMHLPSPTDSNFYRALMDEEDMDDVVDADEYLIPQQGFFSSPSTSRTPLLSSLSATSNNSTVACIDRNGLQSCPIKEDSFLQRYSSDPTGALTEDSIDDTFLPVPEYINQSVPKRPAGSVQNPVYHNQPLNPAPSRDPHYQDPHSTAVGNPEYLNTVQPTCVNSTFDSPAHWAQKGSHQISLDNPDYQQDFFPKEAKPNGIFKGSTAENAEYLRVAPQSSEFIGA

A-431 = assay: Antiproliferative activity against human A431 cells harboring wild type EGFR after 72 hrs by SRB assay; assay type: cell-based; details: A-431, 72 h; procedure, shortened: as §1
[2] = target: Epidermal growth factor receptor (Homo sapiens, UniProt P00533, L858R/T790M); assay: Inhibition of N-terminal 6His/TEV protease cleavage site-tagged human EGFR L858R/T790M double mutant (696 to 1022 residues) using poly (Glu,Tyr) 4:1 as substrate after 1 hr by ELISA
Sequence of Epidermal growth factor receptor (Homo sapiens, UniProt P00533, L858R/T790M) (P00533 25-1210 T790M/L858R limits assumed): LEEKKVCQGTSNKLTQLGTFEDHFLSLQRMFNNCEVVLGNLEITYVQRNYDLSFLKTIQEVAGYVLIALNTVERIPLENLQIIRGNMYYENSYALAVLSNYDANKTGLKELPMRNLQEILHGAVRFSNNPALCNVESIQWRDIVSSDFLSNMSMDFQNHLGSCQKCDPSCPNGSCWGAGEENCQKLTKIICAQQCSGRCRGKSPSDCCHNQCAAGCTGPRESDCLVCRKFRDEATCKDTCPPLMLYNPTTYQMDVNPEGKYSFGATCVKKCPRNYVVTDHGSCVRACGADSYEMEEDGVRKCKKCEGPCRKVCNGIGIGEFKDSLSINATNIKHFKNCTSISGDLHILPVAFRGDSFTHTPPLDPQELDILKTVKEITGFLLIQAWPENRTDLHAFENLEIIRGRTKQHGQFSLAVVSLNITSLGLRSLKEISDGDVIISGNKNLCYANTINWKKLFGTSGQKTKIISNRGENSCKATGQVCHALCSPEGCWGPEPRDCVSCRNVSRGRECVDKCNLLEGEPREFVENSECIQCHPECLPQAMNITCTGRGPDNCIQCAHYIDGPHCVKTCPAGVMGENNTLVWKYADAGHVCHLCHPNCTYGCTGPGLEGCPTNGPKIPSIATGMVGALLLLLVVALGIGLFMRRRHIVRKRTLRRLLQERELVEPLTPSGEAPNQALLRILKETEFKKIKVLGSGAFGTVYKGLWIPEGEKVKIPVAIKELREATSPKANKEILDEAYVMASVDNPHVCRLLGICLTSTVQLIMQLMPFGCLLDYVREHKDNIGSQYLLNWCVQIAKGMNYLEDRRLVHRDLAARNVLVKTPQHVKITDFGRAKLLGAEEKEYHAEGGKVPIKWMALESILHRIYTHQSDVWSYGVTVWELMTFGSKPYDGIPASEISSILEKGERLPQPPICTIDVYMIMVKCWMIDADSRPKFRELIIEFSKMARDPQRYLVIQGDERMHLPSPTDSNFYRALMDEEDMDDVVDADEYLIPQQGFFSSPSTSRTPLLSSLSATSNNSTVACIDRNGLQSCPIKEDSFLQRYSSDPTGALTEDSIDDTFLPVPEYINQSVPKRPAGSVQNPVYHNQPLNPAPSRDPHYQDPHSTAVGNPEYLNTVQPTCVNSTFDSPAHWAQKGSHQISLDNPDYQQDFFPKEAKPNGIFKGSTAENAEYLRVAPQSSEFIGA

[3] = Tmax in Sprague-Dawley rat at 25 mg/kg administered via oral gavage by LC-MS/MS analysis; assay type: ADME, organism-based; details: in vivo
Procedure, shortened: (§2)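 Male Sprague-Dawley rats (180-300 g, n = 3 per route) were given a single dose, either 5 mg/kg iv or 25 mg/kg by oral gavage. Vehicle was 5% DMSO, 40% PEG400 and saline. Orbital sinus blood (0.2 mL) was taken into heparinized tubes at 0 min to 24 h. Plasma was stored at -80 °C and assayed by LC-MS/MS, and PK parameters were then calculated.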

[4] = AUC (0 to infinity) in Sprague-Dawley rat at 25 mg/kg administered via oral gavage by LC-MS/MS analysis; assay type: ADME, organism-based; parameters: dose 25 mg/kg, route oral, time infinity; details: in vivo; procedure, shortened: as §2
[5] = Oral bioavailability in Sprague-Dawley rat at 25 mg/kg administered via gavage by LC-MS/MS analysis; assay type: ADME, organism-based; details: in vivo; procedure, shortened: as §2
[6] = (§3) AUC (0 to infinity) in Sprague-Dawley rat at 5 mg/kg, iv by LC-MS/MS analysis; assay type: ADME, organism-based; parameters: dose 5 mg/kg, time infinity, route intravenous; details: Sprague-Dawley, in vivo; procedure, shortened: as §2
[7] = (§4) Apparent clearance in Sprague-Dawley rat at 5 mg/kg, iv by LC-MS/MS analysis; assay type: ADME, organism-based; details: Sprague-Dawley, in vivo, read-out: CL(app) (converted); procedure, shortened: as §2
[8] = Cmax in Sprague-Dawley rat at 25 mg/kg administered via oral gavage by LC-MS/MS analysis; assay type: ADME, organism-based; parameters: dose 25 mg/kg, route oral; details: in vivo; procedure, shortened: as §2
[9] = Cmax in Sprague-Dawley rat at 5 mg/kg, iv by LC-MS/MS analysis; assay type: ADME, organism-based; parameters: dose 5 mg/kg, route intravenous; details: in vivo; procedure, shortened: as §2
Rattus norvegicus [10] = assay: as §3; assay type: ADME, organism-based; parameters: dose 5 mg/kg, time infinity, route intravenous; details: in vivo; procedure, shortened: as §2
Rattus norvegicus [11] = assay: as §4; assay type: ADME, organism-based; details: in vivo; procedure, shortened: as §2

Compound	IC50 (NCI-H1975)	IC50 [1]	IC50 (A-431)	IC50 [2]	also measured
C=CC(=O)Nc1cccc(-n2c(=O)cc(C)c3cnc(Nc4ccc(N5CCN(C)CC5)cc4OC)nc32)c1	0.002 µM	0.33 µM	1.4 µM	–	–
C=CC(=O)Nc1cccc(-n2c(=O)cc(C)c3cnc(Nc4nc5c(s4)CN(C)CC5)nc32)c1	0.008 µM	0.55 µM	2.7 µM	0.0025 µM	–
C=CC(=O)Nc1cccc(-n2c(=O)cc(C)c3cnc(Nc4cnn(C5CCN(C)CC5)c4)nc32)c1	0.014 µM	0.166 µM	3.52 µM	0.0018 µM	–
C=CC(=O)Nc1cccc(-n2c(=O)cc(C)c3cnc(Nc4ccc(N5CCN(C)CC5)cc4OC)nc32)c1.CS(=O)(=O)O	–	–	–	–	Tmax [3]: 1.56 h; AUC(0-inf) [4]: 0.243 µg·h/mL; bioavailability [5]: 10.8%; AUC(0-inf) [6]: 0.45 µg·h/mL; clearance [7]: 11.4 L/h/kg; Cmax [8]: 0.0831 µg/mL; Cmax [9]: 1.37 µg/mL
C=CC(=O)Nc1cc(-n2c(=O)cc(C)c3cnc(Nc4ccc(N5CCN(C)CC5)cc4OC)nc32)cc(C(F)(F)F)c1.CS(=O)(=O)O	–	–	–	–	Tmax [3]: 2 h; AUC(0-inf) [4]: 0.671 µg·h/mL; bioavailability [5]: 16.1%; AUC(0-inf) [6]: 0.831 µg·h/mL; clearance [7]: 6.1 L/h/kg; Cmax [8]: 0.161 µg/mL; Cmax [9]: 2.46 µg/mL
C=CC(=O)Nc1cccc(-n2c(=O)cc(C)c3cnc(Nc4ccc(N5CC(C)N(C)C(C)C5)cc4OC)nc32)c1 (stereo not drawn)	0.004 µM	–	1.67 µM	–	–
C=CC(=O)N1CC[C@@H](n2c(=O)cc(C)c3cnc(Nc4ccc(N5CCN(C)CC5)cc4OC)nc32)C1	5.2 µM	–	> 10 µM	–	–
C=CC(=O)Nc1cc(C)cc(-n2c(=O)cc(C)c3cnc(Nc4ccc(N5CCN(C)CC5)cc4OC)nc32)c1	0.006 µM	0.208 µM	3.25 µM	0.0018 µM	–
C=CC(=O)Nc1cccc(-n2c(=O)cc(C)c3cnc(Nc4ccc(N5CCN(C)C(C)C5)cc4OC)nc32)c1.CS(=O)(=O)O (stereo not drawn)	–	–	–	–	Tmax [3]: 1.67 h; AUC(0-inf) [4]: 0.526 µg·h/mL; bioavailability [5]: 24.3%; AUC(0-inf) [6]: 0.433 µg·h/mL; clearance [7]: 11.8 L/h/kg; Cmax [8]: 0.155 µg/mL; Cmax [9]: 1.33 µg/mL
C=CC(=O)Nc1cc(-n2c(=O)cc(C)c3cnc(Nc4ccc(N5CC(C)N(C)C(C)C5)cc4OC)nc32)cc(C(F)(F)F)c1 (stereo not drawn)	0.03 µM	0.097 µM	1.13 µM	0.0033 µM	–
C=CC(=O)Nc1cc(C(C)C)cc(-n2c(=O)cc(C)c3cnc(Nc4ccc(N5CCN(C)CC5)cc4OC)nc32)c1	0.12 µM	0.024 µM	1.44 µM	0.0024 µM	–
C=CC(=O)Nc1cccc(-n2c(=O)cc(C)c3cnc(Nc4cnn(CCN(C)C)c4)nc32)c1	0.289 µM	0.445 µM	4 µM	0.0042 µM	–
C=CC(=O)Nc1cc(-n2c(=O)cc(C)c3cnc(Nc4ccc(N5CCN(C)CC5)cc4OC)nc32)ccc1C	0.081 µM	0.0369 µM	3.62 µM	0.0023 µM	–
C=CC(=O)Nc1cccc(-n2c(=O)cc(C)c3cnc(Nc4ccc(N5CCN(C)CC5)nc4)nc32)c1	0.064 µM	0.0468 µM	2.38 µM	0.0014 µM	–
C=CC(=O)Nc1cc(F)cc(-n2c(=O)cc(C)c3cnc(Nc4ccc(N5CCN(C)CC5)cc4OC)nc32)c1	0.0001 µM	0.026 µM	0.817 µM	0.0008 µM	–
C=CC(=O)Nc1cccc(-n2c(=O)cc(C)c3cnc(Nc4ccc(N5CCN(C)C(C)C5)cc4OC)nc32)c1 (stereo not drawn)	0.018 µM	0.169 µM	0.706 µM	0.0012 µM	–
C=CC(=O)N1CC[C@H](n2c(=O)cc(C)c3cnc(Nc4ccc(N5CCN(C)CC5)cc4OC)nc32)C1	0.762 µM	–	> 10 µM	–	–
C=CC(=O)Nc1cc(-n2c(=O)cc(C)c3cnc(Nc4ccc(N5CC(C)N(C)C(C)C5)cc4OC)nc32)cc(C(F)(F)F)c1.CS(=O)(=O)O (stereo not drawn)	–	–	–	–	Tmax [3]: 6 h; AUC(0-inf) [4]: 0.0897 µg·h/mL; bioavailability [5]: 4.38%; AUC(0-inf) [6]: 0.41 µg·h/mL; clearance [7]: 12.3 L/h/kg; Cmax [8]: 0.0175 µg/mL; Cmax [9]: 0.592 µg/mL
C=CC(=O)Nc1cc(-n2c(=O)cc(C)c3cnc(Nc4ccc(N5CCN(C)C(C)C5)cc4OC)nc32)cc(C(F)(F)F)c1.CS(=O)(=O)O (stereo not drawn)	–	–	–	–	Tmax [3]: 1.67 h; AUC(0-inf) [4]: 0.111 µg·h/mL; bioavailability [5]: 5.58%; AUC (Rattus norvegicus [10]): 0.39848 µg·h/mL; CL(app) (Rattus norvegicus [11]): 2.25 L/h/kg; Cmax [8]: 0.0214 µg/mL; Cmax [9]: 0.259 µg/mL
C=CC(=O)Nc1cc(Br)cc(-n2c(=O)cc(C)c3cnc(Nc4ccc(N5CCN(C)CC5)cc4OC)nc32)c1	0.004 µM	0.057 µM	1.15 µM	0.0018 µM	–
C=CC(=O)Nc1cc(-n2c(=O)cc(C)c3cnc(Nc4ccc(N5CCN(C)CC5)cc4OC)nc32)cc(C(C)(C)C)c1	0.197 µM	> 1 µM	0.66 µM	0.0177 µM	–
C=CC(=O)N1CCC(n2c(=O)cc(C)c3cnc(Nc4ccc(N5CCN(C)CC5)cc4OC)nc32)CC1	2.23 µM	> 1 µM	> 10 µM	> 1 µM	–
C=CC(=O)Nc1cc(CC)cc(-n2c(=O)cc(C)c3cnc(Nc4ccc(N5CCN(C)CC5)cc4OC)nc32)c1	0.142 µM	0.472 µM	1.05 µM	0.0034 µM	–
C=CC(=O)Nc1cccc(-n2c(=O)cc(C)c3cnc(Nc4ccc(N5CC(C)N(C)C(C)C5)cc4OC)nc32)c1.CS(=O)(=O)O (stereo not drawn)	–	–	–	–	Tmax [3]: 4 h; AUC(0-inf) [4]: 0.613 µg·h/mL; bioavailability [5]: 13.3%; AUC(0-inf) [6]: 0.622 µg·h/mL; clearance [7]: 8.12 L/h/kg; Cmax [8]: 0.0644 µg/mL; Cmax [9]: 0.772 µg/mL
C=CC(=O)Nc1cc(-n2c(=O)cc(C)c3cnc(Nc4ccc(N5CCN(C)C(C)C5)cc4OC)nc32)cc(C(F)(F)F)c1 (stereo not drawn)	0.012 µM	0.066 µM	1.71 µM	0.0016 µM	–
C=CC(=O)Nc1cc(Cl)cc(-n2c(=O)cc(C)c3cnc(Nc4ccc(N5CCN(C)CC5)cc4OC)nc32)c1	0.007 µM	0.0331 µM	1.43 µM	0.0006 µM	–
C=CC(=O)N1CCC(Cn2c(=O)cc(C)c3cnc(Nc4ccc(N5CCN(C)CC5)cc4OC)nc32)C1 (racemic)	0.305 µM	> 1 µM	> 10 µM	0.0638 µM	–
C=CC(=O)Nc1cccc(Nc2nc(Nc3ccc(N4CCN(C(C)=O)CC4)cc3OC)ncc2C(F)(F)F)c1 [ROCILETINIB]	0.042 µM	–	1.54 µM	–	–
